Laboratory results from article PMC8591627 (ACS infectious diseases, 2021).
In brackets after ≈: the same amount, converted by molar mass.

What was measured:
[1] = Mouse pharmacokinetic study; type: in vivo; conditions: CD-1 mice, oral 25 mg/kg, 0.5-5 h
Method in brief: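 Two female CD-1 mice received one oral 25 mg/kg dose in 20% DMA/80% PEG300. K2EDTA blood was taken pre-dose and at 0.5, 1, 3 and 5 h, and plasma was stored at −80 °C. Samples were precipitated with acetonitrile/methanol containing a verapamil internal standard and analysed by LC-MS/MS in MRM positive mode. Standard curves were made in CD-1 plasma, and QCs had to fall within 20% of nominal.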

S. aureus (ATCC 43300) = assay: Nitric oxide release assay, Griess reagent; type: cell-based, Staphylococcus aureus; conditions: 100 μM, over 48 h; positive control DEA-NONOate
Method in brief: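 ATCC 43300 was grown in Mueller-Hinton medium to OD600 0.4 and split three ways: untreated, 100 μM test compound, or 100 μM DEA-NONOate. At 24 and 48 h, samples were centrifuged and supernatants were mixed with fresh Griess reagent for 30 min at room temperature. Absorbance at 548 nm was converted to nitrite against sodium nitrite standards (50–0.78 μM, 2-fold) made in medium.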

MRSA strain LAC = assay: Selection of spontaneous resistant mutants, frequency; type: cell-based, Staphylococcus aureus; conditions: 8x MIC, 3 d incubation
LAC yceI::Tn strain = assay: as above; type: cell-based, Staphylococcus aureus
S. aureus LAC pLL39 = assay: MIC; type: cell-based, Staphylococcus aureus; conditions: genotype pLL39, LAC background
S. aureus LAC pLL39_yceI = assay: MIC; type: cell-based, Staphylococcus aureus; conditions: genotype pLL39_yceI, LAC background
[2] = test system: S. aureus LAC pLL39_yceI2; assay: MIC; type: cell-based, Staphylococcus aureus; conditions: genotype pLL39_yceI2, LAC background
[3] = test system: S. aureus LAC yceI::Tn pLL39_yceI3; assay: MIC; type: cell-based, Staphylococcus aureus; conditions: genotype yceI::Tn pLL39_yceI3, LAC background
LAC pEPSA5 = assay: MIC; type: cell-based, Staphylococcus aureus
Method in brief: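 LAC strains carried empty pEPSA5 or pEPSA5_yceI (yceI under a xylose-inducible promoter). They were grown overnight with or without xylose induction; for the azoR overexpression set, pEPSA strains were cultured with 1% xylose. The 1/1000 inoculum went into Mueller-Hinton broth with serial compound dilutions, incubated statically at 37 °C for 18 h. Values represent three independent experiments.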

LAC yceI::Tn = assay: MIC; type: cell-based, Staphylococcus aureus; conditions: genotype yceI::Tn, LAC background
Method in brief: (§1)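 Overnight cultures were grown in 5 mL Mueller-Hinton at 37 °C with shaking at 200 rpm. They were diluted 1/1000 into 96-well plates holding serial dilutions of test compound in Mueller-Hinton broth. Plates were sealed against drying and incubated statically at 37 °C for 18 h before reading. All strains are isogenic and in the LAC background.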

LAC azoR::Tn = assay: MIC; type: cell-based, Staphylococcus aureus; conditions: genotype azoR::Tn, LAC background
Method in brief: as §1

LAC yceI::Tn azoR2 = assay: MIC; type: cell-based, Staphylococcus aureus
Method in brief: as §1

LAC yceI::Tn pCM28 = assay: MIC; type: cell-based, Staphylococcus aureus
Method in brief: as §1

LAC yceI::Tn pCM28_azoR = assay: MIC; type: cell-based, Staphylococcus aureus
Method in brief: as §1

LAC yceI::Tn azoR2 pCM28 = assay: MIC; type: cell-based, Staphylococcus aureus
Method in brief: as §1

LAC yceI::Tn azoR4 pCM28 = assay: MIC; type: cell-based, Staphylococcus aureus
Method in brief: as §1

Structure (SMILES): O=C(Nc1cc(Cl)cc2cccnc12)c1ccc([N+](=O)[O-])s1 [JSF-3151]
- mouse plasma level relative to MIC [1]: inability to reach the MIC over a 5 h time period
- NO• production as nitrite in supernatant (Griess reagent) (S. aureus (ATCC 43300)): neither DAF-FM (over 2 h) nor the Griess reagent (over 48 h) evidenced NO• production
- frequency of resistant mutants (MRSA strain LAC): 6 x 10^−8
- frequency of heritable resistance (LAC yceI::Tn strain): approximately 3 x 10^−8
- MIC (S. aureus LAC pLL39): 6.2 µg/mL (≈ 18.6 µM)
- MIC (S. aureus LAC pLL39_yceI): 6.2 µg/mL (≈ 18.6 µM)
- MIC [2]: 50 µg/mL (≈ 150 µM)
- MIC [3]: 50 µg/mL (≈ 150 µM)
- MIC (LAC pEPSA5; LAC pEPSA5, cultured with 1% xylose (Table 6)): 1.5 µg/mL (≈ 4.49 µM)
- MIC (LAC pEPSA5; LAC pEPSA5, growth with xylose +): 0.78 µg/mL
- MIC (LAC pEPSA5; LAC pEPSA5, growth with xylose −): 0.78 µg/mL (≈ 2.34 µM)
- MIC (LAC yceI::Tn): 0.78 µg/mL (≈ 2.34 µM)
- MIC (LAC azoR::Tn): 50 µg/mL (≈ 150 µM)
- MIC shift versus yceI::Tn parental strain (LAC yceI::Tn azoR2; azoR2 (Trp60stop)): 32 fold
- MIC (LAC yceI::Tn azoR2; genotype yceI::Tn azoR2): 25 µg/mL (≈ 74.9 µM)
- MIC (LAC yceI::Tn pCM28): 0.78 µg/mL (≈ 2.34 µM)
- MIC (LAC yceI::Tn pCM28_azoR): 0.78 µg/mL (≈ 2.34 µM)
- MIC (LAC yceI::Tn azoR2 pCM28): 25 µg/mL (≈ 74.9 µM)
- MIC (LAC yceI::Tn azoR4 pCM28): 25 µg/mL (≈ 74.9 µM)
